Screens as filed in PubChem.
MT1-MMP act inh = inhibitors of human MT1-MMP activation | P50281 | HT1080 RFP-PRO-GFP cells, GFP/RFP ratio fluorescence, overnight; percent of plate control window, DMSO zero | GFP/RFP ratio change, % at 20 µM | hit rate 0.061% among 360,000;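 active = GFP/RFP ratio change of at least 30% with cell ATP level not reduced by more than half and red fluorescence within 50% of control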
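Assay system: HT1080 cells carrying an RFP-PRO-GFP reporter | Dosing: Single dose of 20 µM compound, 1% DMSO final | Incubation: Cells overnight before dosing, compound overnight, 37 °C, 5% CO2 | Evaluation: GFP/RFP fluorescence ratio | Control set: DMSO and RFP-L50D-GFP cell wells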
TMEM16A inh = inhibitors of mouse TMEM16A calcium-activated chloride channel. Q8BHY3. HEK293 TMEM16A/YFP iodide influx fluorescence, ionomycin. normalized B-score (activity score, 25-100; higher = stronger inhibition) at 10 µM. hit rate 1.2% among 310,000. AID 588511;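 active = ratio plate-corrected score three or more library SD toward inhibition, starting fluorescence score within five deviations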;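 note: score derived from kinetic fluorescence span divided by baseline fluorescence per well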
DAGLB inh = blocks human DAGLB lipase activity. HEK293T DAGLB membrane lysate, EnzChek fluorogenic substrate. hit rate 0.059% among 340,000. Q8NCG7. AID 504411. inhibition, % at 5.17 µM; in the data active = inhibition above about 34%
Target sequence (Q8NCG7 whole entry, looked up): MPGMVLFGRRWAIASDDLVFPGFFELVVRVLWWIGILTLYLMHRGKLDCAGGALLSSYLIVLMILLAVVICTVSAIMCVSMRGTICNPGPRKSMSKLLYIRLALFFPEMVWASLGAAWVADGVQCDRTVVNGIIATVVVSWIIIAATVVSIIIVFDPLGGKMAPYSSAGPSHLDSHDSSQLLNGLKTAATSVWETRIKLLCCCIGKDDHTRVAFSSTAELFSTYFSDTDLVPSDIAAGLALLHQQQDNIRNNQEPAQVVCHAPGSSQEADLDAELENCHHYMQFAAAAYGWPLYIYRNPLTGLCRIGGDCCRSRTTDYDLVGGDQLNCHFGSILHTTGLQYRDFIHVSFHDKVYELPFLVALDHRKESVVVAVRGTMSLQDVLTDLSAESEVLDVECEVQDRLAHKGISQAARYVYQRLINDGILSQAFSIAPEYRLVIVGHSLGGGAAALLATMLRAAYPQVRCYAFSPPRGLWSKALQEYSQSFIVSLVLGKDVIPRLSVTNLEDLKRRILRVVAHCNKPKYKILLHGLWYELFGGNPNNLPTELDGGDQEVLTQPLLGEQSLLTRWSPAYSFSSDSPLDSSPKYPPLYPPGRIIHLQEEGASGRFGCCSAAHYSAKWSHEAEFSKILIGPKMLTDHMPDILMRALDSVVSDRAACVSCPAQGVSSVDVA
ANO1 activ = mouse TMEM16A channel activation, primary screen | B-score at 10 µM | Q8BHY3 | HEK293 TMEM16A/YFP-H148Q/I152L, iodide quench fluorescence; stronger effect = lower value | hit rate 0.3% among 340,000;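 active = fluorescence-ratio B-score plate-corrected deviation score at least 3 library SD below zero, with starting fluorescence score within 5 deviations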;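 note: channel opened by trigger with iodide after compound preincubation; score built on the fluorescence ratio of max minus min over baseline; more negative score means more quench and so TMEM16A activation or potentiation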
TMEM16A reconf = TMEM16A (mouse) chloride channel inhibition, re-confirmation | shares compounds with TMEM16A inh | HEK293 TMEM16A/YFP-H148Q, iodide quench fluorescence; ionomycin added to raise cell calcium | inhibition, % at 10 µM | hit rate 39% among 2,300;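 active = mean duplicate percent inhibition, scaled so buffer wells are 0 and the reference blocker 100, over three buffer SD above buffer mean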
HEK293 Ca mobil = alters calcium mobilization in TMEM16A HEK293 cells, counter-screen; shares compounds with TMEM16A inh; TMEM16A/YFP HEK293, Fluo4 calcium mobilization; calcium response (% of ionomycin), % at 10 µM; hit rate 2% among 2,300; AID 652231;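 active = duplicate-averaged calcium signal over 20% of the ionomycin maximum, relative to buffer baseline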;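 note: each well's signal is peak minus trough fluorescence divided by its pre-addition baseline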
Parental YFP cnt = parental YFP-HEK293 iodide quench counter-screen activity. 2,300 tested, under 10 active. shares compounds with TMEM16A inh. ionomycin. YFP ratio F(max-min)/F0 at 10 µM. AID 652233;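 active = yellow fluorescent protein signal ratio exceeding the buffer control mean by over 5 SD of those controls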;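 note: ratio is mean of duplicate wells from kinetic YFP trace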
ClC-1 inh = rat ClC-1 inhibition, TMEM16A specificity screen; shares compounds with TMEM16A inh; CHO ClC-1-YFP, iodide influx fluorescence quench; iodide control reads 0, buffer control 100; ratio percent, % at 10 µM; 2,300 tested, under 10 active;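 active = duplicate-mean ratio percent above the mean of iodide-only control wells, which defines zero, plus 5 of their SD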;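 note: higher percent means stronger block of ClC-1 iodide influx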
Numbers stand for hits; i = inactive; nt = no result given; ! = not active in a repeat. Most compounds without a hit are left out; they make up all but 1.3% or so of the library.

SMILES	MT1-MMP act inh	TMEM16A inh	DAGLB inh	ANO1 activ	TMEM16A reconf	HEK293 Ca mobil	Parental YFP cnt	ClC-1 inh
O=C(CSc1ccc(Cl)cc1Cl)N1CCC(c2nc3ccccc3s2)CC1	i	100	i	i	i	i	i	i
CC1(C(=O)Nc2cccc(-n3cnnn3)c2)Cc2ccccc2C(=O)O1 (stereo not given)	i	nt	i	i	nt	nt	nt	nt
COc1ccc(OC)c(NP2(=O)OCC(C)([N+](=O)[O-])CO2)c1 (stereo not given)	i	nt	i	i	nt	nt	nt	nt
CCN(CC)c1nc(C#N)nc(N(CC)CC)n1	i	nt	i	i	nt	nt	nt	nt
CCCCOC(=O)c1ccc(NC(=O)c2ccccc2OC)cc1	i	100	i	i	35.5%	i	i	i
COc1ccc(S(=O)(=O)N2CCCCC2c2cc(C(=O)Nc3ccc4c(c3)OCO4)no2)cc1 (stereo not given)	i	nt	nt	nt	nt	nt	nt	nt
COc1cc(CNS(=O)(=O)c2ccc3c(c2)CC(C)N3C(=O)C2CCC2)cc(OC)c1OC (stereo not given)	i	25	i	i	i	i	i	i
O=C(NNC(=O)c1ccncc1)Nc1cc(Cl)ccc1Cl	i	nt	i	i	nt	nt	nt	nt
CCOC(=O)C1(C)CCCN1C(=O)c1ccc(C(F)(F)F)nc1C (stereo not given)	i	nt	nt	nt	nt	nt	nt	nt
CC1(C(=O)NS(=O)(=O)c2cccs2)CCN1C(=O)c1ccccc1CCc1ccccc1 (stereo not given)	i	nt	nt	nt	nt	nt	nt	nt
COc1ccc(CNC(=O)c2ccc(-c3c(C)noc3C)c3ccoc23)cc1OC	i	nt	nt	nt	nt	nt	nt	nt
O=C(O)c1cc2c([nH]c1=O)CCCC2	i	i	i	i	nt	nt	nt	nt
Cc1c(C(=O)OCCOc2ccccc2)[nH]c2c1C(=O)CCC2	i	100	i	i	25%	i	i	i
O=C(NCc1ccco1)c1ccccc1NS(=O)(=O)c1ccc(Br)s1	i	100	i	i	i	i	i	i
CCCC1(CCC)NC(=O)N(CC(=O)Nc2cccc(OC)c2)C1=O	i	100	i	i	i	i	i	i
Cc1c(O)cccc1C(=O)N[C@@H](CSc1ccccc1)[C@H](O)CN1C[C@H]2CCCC[C@H]2C[C@H]1C(=O)NC(C)(C)C	i	100!	i	i	41.0%	i	i	i
Cc1cc(C)n(-c2nc(Nc3ccccc3)nc(-n3nc(C)cc3C)n2)n1	i	i	i	i	nt	nt	nt	nt
Cc1cc(Cl)c(S(=O)(=O)NC(C(=O)O)C(C)C)cc1OCC(=O)NC1CCCCC1 (stereo not given)	i	i	i	i	nt	nt	nt	nt
COc1ccccc1N1CCN(Cc2ccco2)CC1	i	25	i	i	i	i	i	i
CSc1ccccc1NC(=O)CN(C)C(=O)c1ccc(NC(=O)c2cccs2)cc1	i	nt	i	i	nt	nt	nt	nt
COC(=O)C1CCN(c2cc(=O)n(-c3ccccc3Cl)c(=O)[nH]2)CC1	i	100	i	i	i	i	i	i
C=CCNCc1cccn1-c1sc2c(c1C#N)CCCC2	i	25	i	i	i	i	i	i
COc1ccc(F)cc1COc1nc(C)nc2ccccc12	i	i	i	i	nt	nt	nt	nt
CC(C)=CCc1cc(-c2oc3cc(O)cc(O)c3c(=O)c2O)ccc1O	i	i	i	i	nt	nt	nt	nt
Cc1cc(=O)c2cccc(Br)c2[nH]1	i	i	i	i	nt	nt	nt	nt
SMILES	MT1-MMP act inh	TMEM16A inh	DAGLB inh	ANO1 activ	TMEM16A reconf	HEK293 Ca mobil	Parental YFP cnt	ClC-1 inh
Cc1ccc(N2CCN(S(=O)(=O)c3ccc(Cl)s3)CC2C)cc1 (stereo not given)	i	25	i	i	i	i	i	i
CC1(C(=O)NS(=O)(=O)c2ccccc2)CCN1C(=O)CC1CCCCC1 (stereo not given)	i	nt	nt	nt	nt	nt	nt	nt
COc1ccc(C(=O)C[C@@H]2OC[C@H](C(C)C)N2S(=O)(=O)c2ccc(C)cc2)cc1OC	i	nt	nt	nt	nt	nt	nt	nt
CC(=O)Oc1ccc(C(=O)Nc2nnc(C)s2)cc1	i	i	i	i	i	i	i	i
CN(Cc1ccccc1)C(=O)COC(=O)c1cc(NS(=O)(=O)c2cccs2)ccc1O	i	25	i	i	i	i	i	i
CN1C(=O)/C(=C/c2ccc(OC(=O)c3ccco3)cc2)SC1=S	i	i	i	i	i	i	i	i
CN(C)S(=O)(=O)N1CCC(Oc2cccc(C(=O)NCCC3=CCCCC3)c2)CC1	i	100	i	i	22%	i	i	i
O=C(NCCc1ccc(Cl)cc1)C1CCN(c2cnccn2)CC1	i	100	i	i	i	i	i	i
CCNC(=S)NNC(=O)c1cc(-c2ccccc2C)nc2ccccc12	i	i	i	i	nt	nt	nt	nt
COc1ccccc1-c1nnc2sc(-c3ccc(N(C)C)cc3)nn12	i	i	i	i	nt	nt	nt	nt
COc1ccc2c(c1)[nH]c1c(N3CCSCC3)ncnc12	i	i	i	i	nt	nt	nt	nt
O=C(/C=C/[C@H]1O[C@@H](n2cnc3c(NC(=O)c4ccccc4)ncnc32)[C@H](O)[C@@H]1O)NCc1cccs1	i	nt	nt	nt	nt	nt	nt	nt
Cc1ccccc1CNC(=O)c1[nH]c(C(F)(F)F)nc1-c1ccccc1	i	nt	nt	nt	nt	nt	nt	nt
CC(C)Cn1c(N)c(C(=O)COC(=O)CCc2nc3ccccc3s2)c(=O)n(C)c1=O	i	100	i	i	21.0%	i	i	i
O=C(NCc1ccccc1Cl)c1ccc(S(=O)(=O)N2CCCC2)cc1	i	nt	i	i	nt	nt	nt	nt
O=C(O)COc1ccc(/C=C/c2nc(-c3ccccc3O)n[nH]2)cc1	i	i	i	i	nt	nt	nt	nt
CC1CCN(S(=O)(=O)c2cccc(C(=O)O)c2)CC1	i	100	i	i	i	i	i	i
CC1(C(=O)Nc2ccccc2F)CCN1C(=O)Cc1cc(F)ccc1F (stereo not given)	i	nt	nt	nt	nt	nt	nt	nt
CC(=O)Nc1ccc(Oc2cc(C#N)c(C#N)cc2N2CCCCCC2)cc1	i	100	i	i	i	i	i	i
Cc1ccc(S(=O)(=O)c2nc(Nc3ccccc3)sc2Cl)cc1	i	nt	i	i	nt	nt	nt	nt
CCN(/C=N/c1sc2c(c1C#N)CCCCC2)CC	i	100	i	i	i	i	i	i
O=C(Nc1nc(-c2ccccc2)cs1)c1cccs1	i	25	i	i	22.0%	i	i	i
